According to article PMC7540414 (The Prostate, 2020):

Experiments:
[1] = system: patient 1 tumor CR cells; experiment: Drug sensitivity assay; format: cell-based, Human; conditions: for Sensitivity of tumor-derived CR cells compared with benign CR cells: patient 1, IC50 comparison, 72 hour, P < .05 where significant
Procedure, shortened: (§1)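 Tumor CR cells came from radical prostatectomy tissue (>70% tumor) by protease dissociation and the conditional reprogramming method, alongside matched benign CR cells. 3000 cells per well were seeded in conditioned medium, in triplicate. After 24 h, medium containing test compound was added. […] Values are mean ± SD of three separate experiments in triplicate.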

[2] = system: patient 2 tumor CR cells; experiment: Drug sensitivity assay; format: cell-based, Human; conditions: for Sensitivity of tumor-derived CR cells compared with normal CR cells: patient 2, IC50 comparison, 72 hour, P < .01 where significant
Procedure, shortened: as §1

[3] = system: metastatic CRPC; conditions: phase I trials; cited from earlier work
[4] = system: metastatic CRPC; conditions: phase II trial, CFZ in combination with other drugs; cited from earlier work
[5] = system: tumor CR cells; format: cell-based, Human; conditions: shared by patients 1 and 2; FDR 0.05; FC 1.5
Procedure, shortened: (§2)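 Tumor and normal CR cells from each patient were grown in conditioned medium and given test compound (28 nM for patient 1, 6.5 nM for patient 2) or DMSO, then profiled by RNA-seq. Treated-vs-DMSO DEGs were called at FDR < 0.05 and FC 1.5. Induced and inhibited gene sets were compared across both patients' cells by Venn diagram (Venny).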

[6] = system: normal CR cells; format: cell-based, Human; conditions: shared by patients 1 and 2; FDR 0.05; FC 1.5
Procedure, shortened: as §2

Compound	Sensitivity of tumor-derived CR cells compared with benign CR cells [1]	Sensitivity of tumor-derived CR cells compared with normal CR cells [2]	other results
N[C@@H](CCC(=O)N[C@@H](CS)C(=O)NCC(=O)O)C(=O)O [GSH, glutathione]	No significant differential responses	No significant differential responses	–
CC(C)C[C@H](NC(=O)[C@H](Cc1ccccc1)NC(=O)c1cnccn1)B(O)O [BTZ, bortezomib]	more sensitive	significant responses	patients showing stable PSA [3]: 25%; patients with more than 50% decline in PSA [3]: 4%
S=C=NCCc1ccccc1 [PTC, phenethyl isothiocyanate]	–	no differences in sensitivity	–
Nc1nccc(-c2c(-c3ccc(F)cc3)ncn2C2CCNCC2)n1 [SB220025]	No significant differential responses	No significant differential responses	–
C[S+]([O-])CCCCN=C=S (stereo not shown) [SFN, sulforaphane]	more sensitive	no differences in sensitivity	–
CC(C)C[C@H](NC(=O)[C@H](CCc1ccccc1)NC(=O)CN1CCOCC1)C(=O)N[C@@H](Cc1ccccc1)C(=O)N[C@@H](CC(C)C)C(=O)[C@@]1(C)CO1 [CFZ, carfilzomib]	more sensitive	significant responses	IC50 ([1]; Homo sapiens, 72 h): 28 nM; patients with a decline in PSA [4]: 3.5%; common genes exclusively induced in the tumor CR cells [5]: 23; genes inhibited that were shared in the tumor CR cells [5]: 45; shared genes inhibited in the normal CR cells [6]: 56; IC50 ([2]; Homo sapiens, 72 h): 6.5 nM
